Measured values taken from PMC9835613 (Chemosphere, 2022).
Where “and” joins values, the source holds several entries; their conditions need not be identical. Equal entries are not always repeated. Marks after values point to notes of the source that are not given here.

Columns and labels:
[1] = ref Burkhard and Kuehl, 1986; cited from earlier work
zebrafish = test: Survival of embryos after TCDD exposure; format: in vivo, zebrafish (Danio rerio); conditions: TCDD-exposed groups at 72 hpf; control (DMSO) 96.4%, p = 0.49
[2] = TCDD body burden and elimination in embryos, GC-HRMS; format: in vivo, zebrafish (Danio rerio); conditions: for body burden relative to the 50 ppt dose: 24 hpf; for Concentration of TCDD detected per embryo (body burden): 1 h at 4 hpf, mean; for half-life: zebrafish, whole embryo (pooled embryos), other: waterborne exposure
Outline: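 AB zebrafish embryos, screened at 3 hpf, exposed at 4 hpf (20 per 2 mL egg water) for 1 h to 50 ppt, 1 ppb or 10 ppb test compound (DMSO stock diluted 1:1000) or paired DMSO, then raised in fresh egg water at 28.5 °C. Dechorionated at 24 hpf. Pooled embryos (7 at 1 and 10 ppb) snap-frozen at 24, 48 and 72 hpf.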

zebrafish metabolome = test: Non-targeted LC-HRMS metabolomics of TCDD-exposed embryos; format: in vivo, zebrafish (Danio rerio); conditions: TCDD exposed vs DMSO
Outline: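 Embryos given a 1-h exposure at 4 hpf to 50 ppt or 10 ppb test compound, or matched DMSO, pooled (40 and 7 embryos respectively) at 24, 48 and 72 hpf. LC-HRMS used HILIC (25 °C) and C18 (60 °C) columns with 2 mM ammonium acetate/acetonitrile gradients, in negative and positive ion modes.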

Which Kow [1] does the source give for `Clc1cc2c(cc1Cl)Oc1cc(Cl)c(Cl)cc1O2` [TCDD, 2,3,7,8-tetrachlorodibenzo-p-dioxin] here?
The Kow was 7.02.

What about the average survival rate (zebrafish) of the same molecule?
The average survival rate was 96.3%.

And the “body burden relative to the 50 ppt dose” value ([2]; 1 ppb exposure vs 50 ppt exposure)?
The value was “approximately 3 times”.

And the “Concentration of TCDD detected per embryo (body burden)” value ([2]; 1 ppb waterborne exposure, 48 HPF)?
Its value is 12.7 pg/embryo.

What about the “Concentration of TCDD detected per embryo (body burden)” value ([2]; 1 ppb waterborne exposure, 72 HPF) of the same molecule?
The value was 4.30* pg/embryo.

What about the “body burden relative to the 50 ppt dose” value ([2]; 10 ppb exposure vs 50 ppt exposure) of the same molecule?
The value was “approximately 4.45 times”.

What about the “Concentration of TCDD detected per embryo (body burden)” value ([2]; 10 ppb waterborne exposure, 24 HPF) of the same molecule?
Its value is 26.6 ± 1.2 pg/embryo and 38.0 ± 4.34 pg/embryo and 38.0* pg/embryo.

And the “Concentration of TCDD detected per embryo (body burden)” value ([2]; 10 ppb waterborne exposure, 48 HPF)?
Its value is 14.7 pg/embryo.

What about the “Concentration of TCDD detected per embryo (body burden)” value ([2]; 10 ppb waterborne exposure, 72 HPF) of the same molecule?
Its value is 9.78* pg/embryo.

And the “Concentration of TCDD detected per embryo (body burden)” value ([2]; 50 ppt waterborne exposure, 48 HPF)?
The value was 5.27 pg/embryo.

And the “Concentration of TCDD detected per embryo (body burden)” value ([2]; 50 ppt waterborne exposure, 72 HPF)?
The value was 0.407 pg/embryo.

What about the half-life ([2]; 1 ppb) of the same molecule?
Its half-life is 32.7 h.

And the half-life ([2]; 10 ppb)?
Its half-life is 10.7 h.

And the “upregulation of 3a, 7a-Dihydroxy-5b-cholestane” value (zebrafish metabolome; bile acid biosynthesis pathway)?
Its value is 1.01 fold.

And the “decrease of the dihydrotestosterone peak” value (zebrafish metabolome; every 24 h)?
The value was 6.02 fold.

What about the downregulation of androsterone (zebrafish metabolome; every 24 h) of the same molecule?
The downregulation of androsterone was 0.363 fold.

What about the upregulation of pregnenolone (zebrafish metabolome; every 24 h) of the same molecule?
Its upregulation of pregnenolone is 0.529 fold.

And the “downregulation of L-Glutamic acid (glutamate)” value (zebrafish metabolome; over time)?
Its value is 0.30 fold.

What about the downregulation of dopamine (zebrafish metabolome; over time) of the same molecule?
Its downregulation of dopamine is 0.66 fold.

What about the “downregulation of gamma-aminobutyric acid (GABA)” value (zebrafish metabolome; over time) of the same molecule?
The value was 0.32 fold.
